Reference: ChEMBL document CHEMBL1141661, “Synthesis and anti-mycobacterial activity of (E)-N'-(monosubstituted-benzylidene)isonicotinohydrazide derivatives” (Eur J Med Chem, 2008)
≈ marks a conversion by molar mass, not a printed value.

Tests used:
[1] = test system: Mycobacterium tuberculosis; test: Antimycobacterial activity against rifampin and isoniazid-susceptible Mycobacterium tuberculosis H37Rv ATCC 27294 after 5 days by Alamar blue assay; assay type: functional; settings: 120 h
Outline: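 Microplate Alamar Blue assay in Middlebrook 7H9 broth; compounds serially diluted on the plate, final concentrations […]. Plates sealed and incubated 37 °C for 5 days, then 1:1 Alamar Blue reagent/10% Tween 80 added and incubated a further 24 h. Blue scored as no growth, pink as growth; MIC is the lowest concentration preventing the blue-to-pink change.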

[2] = Cytotoxicity against mouse macrophages assessed as cell viability at 0.1 ug/mL after 18 hrs by MTT assay; assay type: cell-based, Macrophage; settings: read-out: Activity
Outline: (§1)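 Murine macrophages plated at 2.5 × 10⁶ cells/mL and held 1 h at 37 °C under 5% CO₂. Nonadherent cells were then flushed off with RPMI 1640. Adherent cells were exposed in triplicate to compound at 0.1, 1.0, 10.0 or 100, medium alone (live control) or 3% tween 20 (dead control). After 18 h MTT was added for 4 h. Formazan was dissolved in DMSO and A540 read.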

[3] = Cytotoxicity against mouse macrophages assessed as cell viability at 1 ug/mL after 18 hrs by MTT assay; assay type: cell-based, Macrophage; settings: read-out: Activity; outline: as §1
[4] = Cytotoxicity against mouse macrophages assessed as cell viability at 10 ug/mL after 18 hrs by MTT assay; assay type: cell-based, Macrophage; settings: read-out: Activity; outline: as §1
[5] = Cytotoxicity against mouse macrophages assessed as cell viability at 100 ug/mL after 18 hrs by MTT assay; assay type: cell-based, Macrophage; settings: read-out: Activity; outline: as §1

Row | SMILES | MIC [1] [µg/mL] | viability at 18 h, 0.1 ug/mL [2] [%] | viability at 18 h, 1 ug/mL [3] [%] | viability at 18 h, 10 ug/mL [4] [%] | viability at 18 h, 100 ug/mL [5] [%]
1 | O=C(N/N=C/c1cccc([N+](=O)[O-])c1)c1ccncc1 | 5 (≈ 18.5 µM) |  |  |  | 
2 | N#Cc1ccccc1/C=N/NC(=O)c1ccncc1 | 0.62 (≈ 2.48 µM) | 100 | 100 | 100 | 95
3 | O=C(N/N=C/c1cccc(O)c1)c1ccncc1 | 1.25 (≈ 5.18 µM) |  |  |  | 
4 | O=C(N/N=C/c1ccc(F)cc1)c1ccncc1 | 0.31 (≈ 1.27 µM) | 100 | 100 | 97 | 96
5 | O=C(N/N=C/c1ccccc1)c1ccncc1 [N'-BENZYLIDENE ISONICOTINOHYDRAZIDE] | 3.12 (≈ 13.9 µM) |  |  |  | 
6 | O=C(N/N=C/c1cccc(F)c1)c1ccncc1 | 3.12 (≈ 12.8 µM) |  |  |  | 
7 | N#Cc1ccc(/C=N/NC(=O)c2ccncc2)cc1 | 5 (≈ 20 µM) |  |  |  | 
8 | O=C(N/N=C/c1ccc(Cl)cc1)c1ccncc1 | 0.31 (≈ 1.19 µM) | 100 | 97 | 97 | 96
9 | O=C(N/N=C/c1ccc([N+](=O)[O-])cc1)c1ccncc1 [N'-(4-NITROBENZYLIDENE)ISONICOTINOHYDRAZIDE] | 1.25 (≈ 4.63 µM) |  |  |  | 
10 | O=C(N/N=C/c1ccccc1Br)c1ccncc1 | 5 (≈ 16.4 µM) |  |  |  | 
11 | NNC(=O)c1ccncc1 [ISONIAZID] | 0.2 (≈ 1.46 µM) |  |  |  | 
12 | COc1ccc(/C=N/NC(=O)c2ccncc2)cc1 | 5 (≈ 19.6 µM) |  |  |  | 
13 | CCOc1cccc(/C=N/NC(=O)c2ccncc2)c1 | 1.25 (≈ 4.64 µM) |  |  |  | 
14 | O=C(N/N=C/c1ccccc1Cl)c1ccncc1 | 1.25 (≈ 4.81 µM) |  |  |  | 
15 | CO[C@H]1/C=C/O[C@@]2(C)Oc3c(C)c(O)c4c(O)c(c(/C=N/N5CCN(C)CC5)c(O)c4c3C2=O)NC(=O)/C(C)=C\C=C\[C@H](C)[C@H](O)[C@@H](C)[C@@H](O)[C@@H](C)[C@H](OC(C)=O)[C@@H]1C [RIFAMPIN] | 1 (≈ 1.22 µM) |  |  |  | 
16 | O=C(N/N=C/c1cccc(Br)c1)c1ccncc1 | 2.5 (≈ 8.22 µM) |  |  |  | 
17 | COc1ccccc1/C=N/NC(=O)c1ccncc1 | 0.31 (≈ 1.21 µM) | 100 | 100 | 100 | 98
18 | O=C(N/N=C/c1ccccc1[N+](=O)[O-])c1ccncc1 | 5 (≈ 18.5 µM) |  |  |  | 
19 | COc1cccc(/C=N/NC(=O)c2ccncc2)c1 | 5 (≈ 19.6 µM) |  |  |  | 
20 | N#Cc1cccc(/C=N/NC(=O)c2ccncc2)c1 | 1.25 (≈ 4.99 µM) |  |  |  | 
21 | O=C(N/N=C/c1ccc(Br)cc1)c1ccncc1 | 5 (≈ 16.4 µM) |  |  |  | 
22 | CCOc1ccccc1/C=N/NC(=O)c1ccncc1 | 1.25 (≈ 4.64 µM) |  |  |  | 
23 | O=C(N/N=C/c1ccccc1F)c1ccncc1 | 3.12 (≈ 12.8 µM) |  |  |  | 
24 | O=C(N/N=C/c1cccc(Cl)c1)c1ccncc1 [N'-(3-CHLOROBENZYLIDENE)ISONICOTINOHYDRAZIDE] | 0.31 (≈ 1.19 µM) | 100 | 100 | 100 | 100
